In brackets after ≈: the same amount, converted by molar mass.
How the values were obtained:
Format in all cases: functional
[1] = system: Mythimna separata; assay: Larvicidal activity against fourth-instar larval stage of Mythimna separata (Oriental armyworm) in compound-pretreated corn leaves assessed as mortality at 25 mg/kg at 25 +/-1 degC measured after 4 days
Summary of the method: (§1)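 Insects were reared in the laboratory and tested at 25 ± 1 °C, with repeats as statistics required. Larvae were scored dead or alive. Mortality was corrected by Abbott's formula and expressed on a 0–100 scale, where 0 is no activity and 100 is total kill.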

[2] = system: Mythimna separata; assay: Larvicidal activity against fourth-instar larval stage of Mythimna separata (Oriental armyworm) in compound-pretreated corn leaves assessed as mortality at 2.5 mg/kg at 25 +/-1 degC measured after 4 days; summary of the method: as §1
[3] = system: Mythimna separata; assay: Larvicidal activity against fourth-instar larval stage of Mythimna separata (Oriental armyworm) in compound-pretreated corn leaves assessed as mortality at 10 mg/kg at 25 +/-1 degC measured after 4 days; summary of the method: as §1
[4] = system: Mythimna separata; assay: Larvicidal activity against fourth-instar larval stage of Mythimna separata (Oriental armyworm) in compound-pretreated corn leaves assessed as mortality at 5 mg/kg at 25 +/-1 degC measured after 4 days; summary of the method: as §1
[5] = system: Mythimna separata; assay: Larvicidal activity against fourth-instar larval stage of Mythimna separata (Oriental armyworm) in compound-pretreated corn leaves assessed as mortality at 50 mg/kg at 25 +/-1 degC measured after 4 days; summary of the method: as §1
[6] = system: Mythimna separata; assay: Larvicidal activity against fourth-instar larval stage of Mythimna separata (Oriental armyworm) in compound-pretreated corn leaves assessed as mortality at 100 mg/kg at 25 +/-1 degC measured after 4 days; summary of the method: as §1
[7] = system: Mythimna separata; assay: Larvicidal activity against fourth-instar larval stage of Mythimna separata (Oriental armyworm) in compound-pretreated corn leaves assessed as mortality at 200 mg/kg at 25 +/-1 degC measured after 4 days; summary of the method: as §1
[8] = system: Mythimna separata; assay: Larvicidal activity against fourth-instar larval stage of Mythimna separata (Oriental armyworm) in compound-pretreated corn leaves assessed as mortality at 30 mg/kg at 25 +/-1 degC measured after 4 days; summary of the method: as §1
[9] = system: Mythimna separata; assay: Larvicidal activity against fourth-instar larval stage of Mythimna separata (Oriental armyworm) in compound-pretreated corn leaves assessed as mortality at 40 mg/kg at 25 +/-1 degC measured after 4 days; summary of the method: as §1
[10] = system: Mythimna separata; assay: Larvicidal activity against fourth-instar larval stage of Mythimna separata (Oriental armyworm) in compound-pretreated corn leaves assessed as mortality at 20 mg/kg at 25 +/-1 degC measured after 4 days; summary of the method: as §1
[11] = system: Plutella xylostella; assay: Toxic ratio of RH-5992 LC50 to compound LC50 for second-instar larval stage of Plutella xylostella (diamondback moth) measured after 6 days by leaf-dip method
Summary of the method: (§2)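 Leaf-dip assay on laboratory-reared diamondback moth larvae at 25 ± 1 °C. Fresh cabbage leaf disks 1.8 cm across were dipped in test solution for 15 s. Larvae were scored dead or alive, and mortality was corrected by Abbott's formula. Mortality-regression data were put through Finney probit analysis to give LC50 for the test compounds and the parent reference.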

[12] = system: Plutella xylostella; assay: Larvicidal activity against second-instar larval stage of Plutella xylostella (diamondback moth) in cabbage leaves assessed as mortality at 25 +/-1 degC treated for 15 secs before larval infestation measured after 6 days by leaf-dip method; settings: 144 h; summary of the method: as §2

| SMILES | mortality at 25 mg/kg [1] [%] | mortality at 2.5 mg/kg [2] [%] | mortality at 10 mg/kg [3] [%] | mortality at 5 mg/kg [4] [%] | mortality at 50 mg/kg [5] [%] | mortality at 100 mg/kg [6] [%] | mortality at 200 mg/kg [7] [%] | mortality at 30 mg/kg [8] [%] | mortality at 40 mg/kg [9] [%] | mortality at 20 mg/kg [10] [%] | RatioLC50 [11] | LC50 [12] [µg/mL] |
| --- | --- | --- | --- | --- | --- | --- | --- | --- | --- | --- | --- | --- |
| CCCSSN(C(=O)c1cccc(OC)c1C)N(C(=O)c1cc(C)cc(C)c1)C(C)(C)C | 100 | 100 | 100 | 100 | – | – | – | – | – | – | – | – |
| CCCCSSN(C(=O)c1ccc(Cl)cc1)N(C(=O)c1ccccc1)C(C)(C)C | 100 | 0 | 90 | 30 | – | – | – | – | – | – | – | – |
| CCCCSSN(C(=O)c1ccc(CC)cc1)N(C(=O)c1cc(C)cc(C)c1)C(C)(C)C | – | 90 | 100 | 100 | – | – | – | – | – | – | – | – |
| CCc1ccc(CN(SNc2ccc(Cl)cc2)N(C(=O)c2cc(C)cc(C)c2)C(C)(C)C)cc1 | 100 | 0 | 90 | 80 | – | – | – | – | – | – | – | – |
| Cc1cccc(C(=O)N(N(SSN(C(=O)c2ccccc2)N(C(=O)c2cccc(C)c2)C(C)(C)C)C(=O)c2ccccc2)C(C)(C)C)c1 | – | – | 0 | – | 10 | 50 | 100 | – | – | – | – | – |
| CCCCSSN(C(=O)c1cccc(OC)c1C)N(C(=O)c1cc(C)cc(C)c1)C(C)(C)C | 100 | 100 | 100 | 100 | – | – | – | – | – | – | – | – |
| CC(C)(C)N(NC(=O)c1ccc(Cl)cc1)C(=O)c1ccccc1 [HALOFENOZIDE] | – | 10 | 0 | 70 | 100 | 100 | 100 | 95 | 100 | 85 | – | – |
| CC(C)(C)N(NC(=O)c1ccccc1)C(=O)c1ccccc1 [RH-5849] | 70 | – | 0 | – | 95 | – | – | – | – | – | – | – |
| CC(C)(C)N(C(=O)c1ccccc1)N(SSN(C(=O)c1ccc(Cl)cc1)N(C(=O)c1ccccc1)C(C)(C)C)C(=O)c1ccc(Cl)cc1 | – | – | 10 | – | 100 | 100 | – | 85 | 100 | 75 | – | – |
| Cc1cccc(C(=O)N(N(SSN(C(=O)c2ccc(Cl)cc2)N(C(=O)c2cccc(C)c2)C(C)(C)C)C(=O)c2ccc(Cl)cc2)C(C)(C)C)c1 | – | – | 0 | – | 100 | 100 | 100 | – | – | – | – | – |
| Cc1cccc(C(=O)N(NC(=O)c2ccccc2)C(C)(C)C)c1 | – | – | 0 | – | 30 | 50 | 100 | – | – | – | – | – |
| CCc1ccc(C(=O)N(SSN(C(=O)c2ccc(CC)cc2)N(C(=O)c2cc(C)cc(C)c2)C(C)(C)C)N(C(=O)c2cc(C)cc(C)c2)C(C)(C)C)cc1 | – | – | 10 | – | 100 | 100 | 100 | 100 | 100 | 95 | – | – |
| CCc1ccc(C(=O)NN(C(=O)c2cc(C)cc(C)c2)C(C)(C)C)cc1 [TEBUFENOZIDE] | – | 55 | 75 | 95 | 100 | 100 | 100 | 100 | 100 | 100 | 1 | 56.9 (≈ 161 µM) |
| CCCSSN(C(=O)c1ccc(CC)cc1)N(C(=O)c1cc(C)cc(C)c1)C(C)(C)C | – | 100 | 100 | 100 | – | – | – | – | – | – | – | – |
| Cc1cc(C)cc(C(=O)N(NC(=O)c2ccc3c(c2C)OC(C)C3)C(C)(C)C)c1 (stereo not drawn) [FUXIAN] | – | 90 | – | 100 | – | – | – | – | – | – | – | – |
| CCOC(=O)CCN(Cc1ccccc1)SN(Cc1ccc(CC)cc1)N(C(=O)c1cc(C)cc(C)c1)C(C)(C)C | – | 100 | – | – | – | – | – | – | – | – | – | – |
| CCCCSSN(C(=O)c1ccc2c(c1C)OC(C)C2)N(C(=O)c1cc(C)cc(C)c1)C(C)(C)C (stereo not drawn) | 100 | 80 | 100 | 100 | – | – | – | – | – | – | – | – |
| CCCCSSN(C(=O)c1ccccc1)N(C(=O)c1ccccc1)C(C)(C)C | 90 | – | 0 | – | 100 | – | – | – | – | – | – | – |
| CCc1ccc(CN(SNc2ccc(C)cc2)N(C(=O)c2cc(C)cc(C)c2)C(C)(C)C)cc1 | – | 100 | – | – | – | – | – | – | – | – | – | – |
| Cc1cc(C)cc(C(=O)N(NC(=O)c2ccc(Cl)cc2)C(C)(C)C)c1 | – | – | 30 | – | 100 | 100 | 100 | – | 100 | 50 | – | – |
| CCCSSN(C(=O)c1ccc2c(c1C)OC(C)C2)N(C(=O)c1cc(C)cc(C)c1)C(C)(C)C (stereo not drawn) | 100 | 100 | 100 | 100 | – | – | – | – | – | – | – | – |
| CCCSSN(C(=O)c1ccccc1)N(C(=O)c1ccccc1)C(C)(C)C | 90 | – | 0 | – | 100 | – | – | – | – | – | – | – |
| Cc1cc(C)cc(C(=O)N(NC(=O)c2ccccc2)C(C)(C)C)c1 | – | – | 10 | – | 80 | 100 | 100 | – | – | – | – | – |
| CC(C)(C)N(C(=O)c1ccccc1)N(SSN(C(=O)c1ccccc1)N(C(=O)c1ccccc1)C(C)(C)C)C(=O)c1ccccc1 | – | – | 5 | – | 60 | 85 | 95 | – | – | – | – | – |
| Cc1cccc(C(=O)N(NC(=O)c2ccc(Cl)cc2)C(C)(C)C)c1 | – | – | 0 | – | 90 | 100 | 100 | – | – | – | – | – |
| Cc1cc(C)cc(C(=O)N(N(SSN(C(=O)c2ccc(Cl)cc2)N(C(=O)c2cc(C)cc(C)c2)C(C)(C)C)C(=O)c2ccc(Cl)cc2)C(C)(C)C)c1 | – | – | 0 | – | 60 | 90 | 100 | – | – | – | – | – |
| CCCSSN(C(=O)c1ccc(Cl)cc1)N(C(=O)c1ccccc1)C(C)(C)C | 100 | 0 | 80 | 20 | – | – | – | – | – | – | – | – |
| Cc1cc(C)cc(C(=O)N(N(SSN(C(=O)c2ccccc2)N(C(=O)c2cc(C)cc(C)c2)C(C)(C)C)C(=O)c2ccccc2)C(C)(C)C)c1 | – | – | 0 | – | 10 | 70 | 100 | – | – | – | – | – |

From ChEMBL document CHEMBL3044702, “Synthesis and insecticidal activities of novel N-sulfenyl-N'-tert-butyl-N,N'-diacylhydrazines. 3. N-(alkyldithio), n-(aminothio), and N,N-dithio derivatives” (2008)
